# Compounds with a hit are over-represented: about 0.99% of the library has one in this group of screens.
# NSD2 inh: NSD2 (human) methyltransferase inhibition; O96028; NSD2 peptide methylation, AlphaScreen, 120 min; inhibition, % at 12.5 µM; hit rate 0.54% among 310,000; AID 743445; in the data active means inhibition above about 50%
# CaV13 FRET inh: Primary screen for inhibitors of IQ motif and Ca2+-dependent inactivation inhibitor domain binding in CACNA1D, Förster resonance energy transfer in living cells, …; HEK cells, CFP/YFP FRET ICDI-IQ, plate reader, 10 min; percent FRET-ratio fall versus neutral wells; inhibition, % at 12.3 µM; hit rate 0.098% among 340,000; AID 743397;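 active means mean replicate inhibition of at least 30% and at least 1% of replicates passing that level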;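 further: 0% = median of the neutral control wells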
# FN deposit inh: fibronectin deposition inhibition. hit rate 0.086% among 350,000. AID 743247. inhibition, % at 12.6 µM. AH1F fibroblasts, Alexa488-fibronectin deposition fluorescence, overnight;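 active means mean inhibition across replicates of 30% or more, regardless of how many single replicates reach that level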;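 further: positive control wells lacked labelled fibronectin entirely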
#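 Assay system: AH1F fibroblasts / Quantity: 10000 cells per well / Medium: DMEM plus 2% serum, read in PBS / Reagent: labelled fibronectin 24 nM / Dosing: single dose, pinned / Times: 1 h cell attachment, overnight exposure to compound and label / Signal: fluorescence, ex 485 nm, em 525 nm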
# CASP6 VEID inh: caspase-6 (human) enzyme inhibition; hit rate 0.53% among 350,000; P55212; purified caspase-6, Z-VEID-R110 cleavage fluorescence; AID 686996; inhibition, % at 12.5 µM;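 active means mean inhibition across replicates at least about 35%, with every replicate also reaching that limit, limit read from the data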;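 further: 0% = median of neutral control wells and 100% = no fluorescence left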
# GC-A act: GC-A (human) enzyme activation; P16066; HEK293 GC-A cells, cGMP TR-FRET, EC30 ANP; 0% at EC30 ANP, 100% saturating ANP; activation, % at 10 µM; hit rate 0.14% among 370,000; AID 1671463; in the data active means activation above about 40%
# NPR2 activator: GC-B (human) receptor activation; activation, % at 10 µM; P20594; HEK293-GC-B cells, CNP EC30, cGMP TR-FRET; 0% at EC30 CNP, 100% saturating CNP; hit rate 0.11% among 370,000;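 active means activation at 10 µM reaching about 35% in either raw or pattern-adjusted values, limit read from the data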
# Alpha artifact: counter-screen for NSD2 inhibitors: AlphaScreen artifacts. hit rate 9.4% among 1,500. AID 1053174. AlphaScreen artifact counterscreen, preloaded methylated H4 peptide. AC35, µM (titrated, usually from 10 µM), for the others: at the highest dose activity change, negative = signal loss. shares compounds with NSD2 inh; call rule not given here
# Starred values were filed as active, the others as inactive; x = not tested or not shown; [ ] = remark or other dose.
SMILES,NSD2 inh,CaV13 FRET inh,FN deposit inh,CASP6 VEID inh,GC-A act,NPR2 activator,Alpha artifact
O=C1NC(Cc2ccc(O)cc2)c2nc3ccc(Br)cc3c(=O)n2-c2cc3ccccc3cc21 (stereo unspecified),x,-1,-7,3,0,31,x
Cc1cc(C(=O)COc2cccc(-n3cnnn3)c2)c(C)n1-c1ccccc1,56*,x,5,x,-3,-3,-1%
CC(C)(C)OC(=O)[C@H](Cc1ccccc1)NC(=O)c1nc[nH]c1C(=O)N[C@@H](Cc1ccccc1)C(=O)OC(C)(C)C,x,-5,-8,-3,-3,5,x
O=C1/C(=C/c2ccccc2)CN(C(=O)CCN2CCOCC2)C/C1=C\c1ccccc1,68*,-7,6,11,4,-3,0%
CCN(CC)CCCN(Cc1cc2cc3c(cc2[nH]c1=O)OCO3)C(=S)NCCCN(C)C,80*,-22,22,-64,8,-1,-7%
Cn1c(N2CCCC2)nc2c1c(=O)n(Cc1ccc(Cl)cc1)c(=O)n2C,105*,x,1,x,6,13,-5%
Cc1ccccc1Nc1nc(N)nc(CSc2nnc3sc4ccccc4n23)n1,66*,-8,x,x,-1,-7,4%
CCOc1ccc(S(=O)(=O)N2CCCC(C(=O)NCCN3CCOCC3)C2)cc1Cl (stereo unspecified),83*,-7,7,0,5,4,1%
CCn1c(=O)cc(OCC(=O)NCCCN2CCC(C)CC2)c2ccccc21,4,-5,-5,x,2,-1,x
COc1cccc(C(=O)NC2C(=O)N3C(C(=O)O)=C(COC(C)=O)CSC23)c1 (stereo unspecified),19,-6,-4,9,0,3,x
O=C(C[C@H]1C[C@@H]2c3cc(NC(=O)C4CCC4)ccc3O[C@@H]2[C@@H](CO)O1)NCC(F)(F)F,x,x,-2,-2,x,x,x
CC1(C)C=C2C(=NN(c3ccccc3)C(N)=C2C#N)CO1,100*,-21,6,84*,5,1,-9%
COc1ccc(-n2c(-c3ccccc3)cc3c2CCCC3=O)cc1,44,-8,x,7,-6,-12,x
c1ccc(-c2nc(N3CCOCC3)c3ccccc3n2)nc1,64*,-4,-2,x,2,6,-7%
CCN1CCc2nc3ccccc3c(C(=O)Nc3ccc(NC(C)=O)cc3)c2C1,59*,-5,-6,-4,5,0,0%
C[C@H]1CN([C@@H](C)CO)C(=O)c2cc(NC(=O)Nc3ccccc3)ccc2O[C@@H]1CN(C)Cc1ccncc1,x,x,x,3,x,x,x
CC1(C)Cc2c(c(-c3ccco3)[nH]c(=O)c2C#N)CS1,94*,-5,1,x,1,0,0%
COC1=CC(=O)C(OC)=C(OC)C1=O,101*,-6,0,-1,5,-3,3%
COc1ccc(S(=O)(=O)N(C)C[C@@H]2Oc3c(NC(=O)C4CC4)cccc3C(=O)N([C@H](C)CO)C[C@H]2C)cc1,x,x,x,1,x,x,x
CCOC(=O)c1c(-c2ccc(C)o2)csc1NC(=O)CSc1nnc(C)s1,0,-5,-1,x,3,6,x
O=C(NNc1cc(N2CCCC2)nc(N2CCCC2)n1)c1ccc([N+](=O)[O-])cc1,89*,64*,-16,0,-8,2,-2%
C[C@H]1CN([C@@H](C)CO)C(=O)c2cccc(NS(C)(=O)=O)c2O[C@H]1CN(C)S(=O)(=O)c1cccs1,x,x,-2,3,x,x,x
CN(C)CC1CCC/C(=C\c2ccc(OC(=O)/C=C/c3ccccc3)cc2)C1=O (stereo unspecified),-3,-6,-8,2,5,-1,x
Cc1nnc(Sc2cc(NCCO)c([N+](=O)[O-])c3nonc23)s1,60*,0,-19,9,6,-1,-3%
Nc1cccc2cnccc12,107*,-3,-1,x,-3,5,-5%
SMILES,NSD2 inh,CaV13 FRET inh,FN deposit inh,CASP6 VEID inh,GC-A act,NPR2 activator,Alpha artifact
COc1ccc(NC(=O)N(C)C[C@H]2Oc3ccc(NC(=O)C4CC4)cc3C(=O)N([C@H](C)CO)C[C@H]2C)cc1,x,x,x,0,x,x,x
Cc1ccc(OCc2cnc(Cl)s2)c(C)c1,52*,-6,x,1,0,0,0%
C/C(=N\NC(=O)c1nnn(-c2nonc2N)c1C)c1ccc(-c2ccccc2)cc1,99*,-2,0,-8,-2,-6,-1%
Cc1cccc(-n2c3nc(=O)[nH]c(=O)c-3cc3cc([N+](=O)[O-])ccc32)c1,58*,-5,-8,9,1,-1,-6%
CN1C(=O)c2cc(NC(=O)c3cccs3)ccc2OC[C@@H]2O[C@H](CC(=O)NCCN3CCCCC3)CC[C@H]21,x,x,1,-2,x,x,x
COC(=O)c1sc(N2C(=O)C(O)=C(C(=O)c3ccc(C)o3)C2c2ccc([N+](=O)[O-])cc2)nc1C (stereo unspecified),23,x,x,17,1,-3,x
CC(=O)N1CCn2c3c(c(=O)c4cc(C)ccc42)CCC31 (stereo unspecified),97*,-6,-11,x,-9,-4,-1%
CCc1nc(SCC(=O)c2ccc3c(c2)OCCO3)c2ccccc2n1,-1,-5,x,x,5,0,x
CCc1ccc(NC(=O)c2cc(-c3ccc4c(c3)OCO4)on2)cc1,87*,-2,2,-2,4,1,1%
O=C(O)C[C@H]1CC[C@@H](NC(=O)c2ccncc2)[C@@H](CO)O1,x,x,0,1,x,x,x
CCCn1c(C)nc2c(c1=O)c1nc3ccccc3nc1n2-c1ccccc1,54*,-5,0,-2,-4,-11,1%
COc1ccc2cc(/C=N/NC(=O)CN3CCOCC3)c(Cl)nc2c1,0,x,x,x,x,x,x
CCNC(=O)[C@@H]1[C@@H](CO)[C@@H]2Cn3c(ccc(-c4cccc(F)c4)c3=O)[C@@H]2N1Cc1nccs1,x,x,x,1,x,x,x
Cc1ccc(S(=O)(=O)N(C)C[C@H]2OCCCC[C@H](C)Oc3ccc(NS(C)(=O)=O)cc3C(=O)N([C@@H](C)CO)C[C@H]2C)cc1,x,x,6,0,x,x,x
Cc1ccc(-c2cc(C(=O)N/N=C/c3ccccc3)n[nH]2)o1,122*,-3,1,-1,0,-2,-3%
O=c1nc2ccc(Cl)cn2c2ccc(S(=O)(=O)N3CCOCC3)cc12,-1,-2,-1,18,10,-1,x
COc1ccc(N/C=C2\CCc3ccccc3C2=O)cc1,95*,-20,3,0,-1,-1,-3%
O=C1c2c(O)ccc(O)c2C(=O)c2c(NCCNCCO)ccc(NCCNCCO)c21,92*,-3,0,-238,-28,-40,2µM*
O=C1Nc2ccc(S(=O)(=O)NCc3ccco3)c3cccc1c23,135*,x,x,x,1,3,-2%
